ChEMBL document CHEMBL4689842, “EUbOPEN Chemogenomics Library wave 1” (2021)
Values joined by “and” are separate entries in the source; they are usually repeats but may differ in a detail not shown here. Identical values can stand only once.

Test system: Fibroblast
Assay: Multiplex assay against human fibroblast
Type: toxicity, cell-based
Summary of the method: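 Four dyes were applied at seeding to live cells: Hoechst33342, BioTracker Green Microtubule Cytoskeleton Dye, MitoTracker Red and Annexin V Alexa Fluor 680. Imaging after compound addition used a CQ1 microscope at 37°C and 5% CO2. CellPathfinder machine-learning gating then sorted cells into Hoechst high-intensity objects or normal cells, normal cells into healthy, pyknosed or fragmented nuclei, and pyknosed cells into mitotic or apoptotic, with tubulin, mitochondrial-mass and membrane-permeability phenotypes given as per cents of healthy-nucleus cells.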

[1] = 12 h, 1 µM, compound concentration 1 uM, replicate 1
[2] = 12 h, 1 µM, compound concentration 1 uM, replicate 2
[3] = 12 h, 10 µM, compound concentration 10 uM, replicate 1
[4] = 12 h, 10 µM, compound concentration 10 uM, replicate 2
[5] = 24 h, 1 µM, compound concentration 1 uM, replicate 1
[6] = 24 h, 1 µM, compound concentration 1 uM, replicate 2
[7] = 24 h, 10 µM, compound concentration 10 uM, replicate 1
[8] = 24 h, 10 µM, compound concentration 10 uM, replicate 2
[9] = 48 h, 10 µM, compound concentration 10 uM, replicate 1
[10] = 48 h, 10 µM, compound concentration 10 uM, replicate 2

c1ccc(-c2oc3ncnc(NC[C@@H]4CCCO4)c3c2-c2ccccc2)cc1
Population Apoptotic (%) [1]: 77% and 68% | Population Fragmented Nuclei (%) [1]: 30% and 24% | Population Healthy Nuclei (%) [1]: 49% and 53% | Population Hoechst High Intensity Objects (%) [1]: 11% and 13% | Population Membrane Permeable-Phenotype (%) [1]: 22% and 42% | Population Mitochondria Different-Phenotype (%) [1]: 7% and 16% | Population Mitotic Cells (%) [1]: 22% and 31% | Population Normal (%) [1]: 88% and 86% | Population Pyknosed Nuclei (%) [1]: 20% and 21% | Total Cell Count [1]: 123 and 267 | Population Apoptotic (%) [2]: 50% and 25% | Population Fragmented Nuclei (%) [2]: 35% and 48% | Population Healthy Nuclei (%) [2]: 40% and 37% | Population Hoechst High Intensity Objects (%) [2]: 35% and 44% | Population Membrane Permeable-Phenotype (%) [2]: 29% and 27% | Population Mitochondria Different-Phenotype (%) [2]: 11% and 18% | Population Mitotic Cells (%) [2]: 50% and 75% | Population Normal (%) [2]: 64% and 55% | Population Pyknosed Nuclei (%) [2]: 23% and 13% | Population Tubulin-Different-Phenotype (%) [2]: 47% and 100% | Total Cell Count [2]: 65 and 52 | Population Apoptotic (%) [3]: 53% | Population Fragmented Nuclei (%) [3]: 20% | Population Healthy Nuclei (%) [3]: 41% | Population Hoechst High Intensity Objects (%) [3]: 20% | Population Membrane Permeable-Phenotype (%) [3]: 21% | Population Mitochondria Different-Phenotype (%) [3]: 42% | Population Mitotic Cells (%) [3]: 46% | Population Normal (%) [3]: 79% | Population Pyknosed Nuclei (%) [3]: 37% | Population Tubulin-Different-Phenotype (%) [3]: 84% | Total Cell Count [3]: 99 | Population Apoptotic (%) [4]: 87% | Population Fragmented Nuclei (%) [4]: 14% | Population Healthy Nuclei (%) [4]: 71% | Population Hoechst High Intensity Objects (%) [4]: 6% | Population Membrane Permeable-Phenotype (%) [4]: 34% | Population Mitochondria Different-Phenotype (%) [4]: 56% | Population Mitotic Cells (%) [4]: 12% | Population Normal (%) [4]: 93% | Population Pyknosed Nuclei (%) [4]: 14% | Population Tubulin-Different-Phenotype (%) [4]: 95% | Total Cell Count [4]: 61 | Population Apoptotic (%) [5]: 65% and 78% | Population Fragmented Nuclei (%) [5]: 19% and 29% | Population Healthy Nuclei (%) [5]: 59% and 57% | Population Hoechst High Intensity Objects (%) [5]: 18% and 12% | Population Membrane Permeable-Phenotype (%) [5]: 17% and 16% | Population Mitotic Cells (%) [5]: 34% and 21% | Population Normal (%) [5]: 81% and 87% | Population Pyknosed Nuclei (%) [5]: 21% and 13% | Total Cell Count [5]: 254 and 121 | Population Apoptotic (%) [6]: 70% and 83% | Population Fragmented Nuclei (%) [6]: 43% and 66% | Population Healthy Nuclei (%) [6]: 34% and 17% | Population Hoechst High Intensity Objects (%) [6]: 33% and 36% | Population Membrane Permeable-Phenotype (%) [6]: 13% and 28% | Population Mitotic Cells (%) [6]: 30% and 16% | Population Normal (%) [6]: 66% and 63% | Population Pyknosed Nuclei (%) [6]: 22% and 15% | Population Tubulin-Different-Phenotype (%) [6]: 66% and 100% | Total Cell Count [6]: 66 and 61 | Population Apoptotic (%) [7]: 76% | Population Fragmented Nuclei (%) [7]: 43% | Population Healthy Nuclei (%) [7]: 39% | Population Hoechst High Intensity Objects (%) [7]: 25% | Population Membrane Permeable-Phenotype (%) [7]: 13% | Population Mitochondria Different-Phenotype (%) [7]: 51% | Population Mitotic Cells (%) [7]: 23% | Population Normal (%) [7]: 74% | Population Pyknosed Nuclei (%) [7]: 17% | Population Tubulin-Different-Phenotype (%) [7]: 82% | Total Cell Count [7]: 99 | Population Apoptotic (%) [8]: 100% | Population Fragmented Nuclei (%) [8]: 14% | Population Healthy Nuclei (%) [8]: 68% | Population Hoechst High Intensity Objects (%) [8]: 10% | Population Membrane Permeable-Phenotype (%) [8]: 21% | Population Mitochondria Different-Phenotype (%) [8]: 56% | Population Mitotic Cells (%) [8]: 0% | Population Normal (%) [8]: 90% | Population Pyknosed Nuclei (%) [8]: 16% | Population Tubulin-Different-Phenotype (%) [8]: 81% | Total Cell Count [8]: 60 | Population Apoptotic (%) [9]: 60% | Population Fragmented Nuclei (%) [9]: 36% | Population Healthy Nuclei (%) [9]: 51% | Population Hoechst High Intensity Objects (%) [9]: 14% | Population Membrane Permeable-Phenotype (%) [9]: 13% | Population Mitochondria Different-Phenotype (%) [9]: 55% | Population Mitotic Cells (%) [9]: 40% | Population Normal (%) [9]: 85% | Population Pyknosed Nuclei (%) [9]: 11% | Population Tubulin-Different-Phenotype (%) [9]: 95% | Total Cell Count [9]: 98 | Population Apoptotic (%) [10]: 0% | Population Fragmented Nuclei (%) [10]: 40% | Population Healthy Nuclei (%) [10]: 59% | Population Hoechst High Intensity Objects (%) [10]: 10% | Population Membrane Permeable-Phenotype (%) [10]: 16% | Population Mitochondria Different-Phenotype (%) [10]: 42% | Population Mitotic Cells (%) [10]: 0% | Population Normal (%) [10]: 89% | Population Pyknosed Nuclei (%) [10]: 0% | Population Tubulin-Different-Phenotype (%) [10]: 96% | Total Cell Count [10]: 105

Cl.Cn1c2c(c3ccc(Cl)c(Cl)c31)C(C#N)C1(CCNCC1)NC2=O (centres undefined)
Population Apoptotic (%) [1]: 75% | Population Fragmented Nuclei (%) [1]: 35% | Population Healthy Nuclei (%) [1]: 51% | Population Hoechst High Intensity Objects (%) [1]: 11% | Population Membrane Permeable-Phenotype (%) [1]: 8% | Population Mitochondria Different-Phenotype (%) [1]: 2% | Population Mitotic Cells (%) [1]: 25% | Population Normal (%) [1]: 88% | Population Pyknosed Nuclei (%) [1]: 13% | Population Tubulin-Different-Phenotype (%) [1]: 6% | Total Cell Count [1]: 332 | Population Apoptotic (%) [2]: 50% | Population Fragmented Nuclei (%) [2]: 59% | Population Healthy Nuclei (%) [2]: 33% | Population Hoechst High Intensity Objects (%) [2]: 32% | Population Membrane Permeable-Phenotype (%) [2]: 9% | Population Mitochondria Different-Phenotype (%) [2]: 9% | Population Mitotic Cells (%) [2]: 50% | Population Normal (%) [2]: 67% | Population Pyknosed Nuclei (%) [2]: 6% | Population Tubulin-Different-Phenotype (%) [2]: 9% | Total Cell Count [2]: 92 | Population Apoptotic (%) [3]: 64% | Population Fragmented Nuclei (%) [3]: 44% | Population Healthy Nuclei (%) [3]: 40% | Population Hoechst High Intensity Objects (%) [3]: 19% | Population Membrane Permeable-Phenotype (%) [3]: 8% | Population Mitochondria Different-Phenotype (%) [3]: 6% | Population Mitotic Cells (%) [3]: 35% | Population Normal (%) [3]: 80% | Population Pyknosed Nuclei (%) [3]: 14% | Population Tubulin-Different-Phenotype (%) [3]: 37% | Total Cell Count [3]: 482 | Population Apoptotic (%) [4]: 40% | Population Fragmented Nuclei (%) [4]: 48% | Population Healthy Nuclei (%) [4]: 39% | Population Hoechst High Intensity Objects (%) [4]: 23% | Population Membrane Permeable-Phenotype (%) [4]: 5% | Population Mitochondria Different-Phenotype (%) [4]: 2% | Population Mitotic Cells (%) [4]: 60% | Population Normal (%) [4]: 76% | Population Pyknosed Nuclei (%) [4]: 11% | Population Tubulin-Different-Phenotype (%) [4]: 73% | Total Cell Count [4]: 112 | Population Apoptotic (%) [5]: 67% | Population Fragmented Nuclei (%) [5]: 38% | Population Healthy Nuclei (%) [5]: 50% | Population Hoechst High Intensity Objects (%) [5]: 15% | Population Membrane Permeable-Phenotype (%) [5]: 4% | Population Mitochondria Different-Phenotype (%) [5]: 3% | Population Mitotic Cells (%) [5]: 32% | Population Normal (%) [5]: 84% | Population Pyknosed Nuclei (%) [5]: 10% | Population Tubulin-Different-Phenotype (%) [5]: 4% | Total Cell Count [5]: 379 | Population Apoptotic (%) [6]: 0% | Population Fragmented Nuclei (%) [6]: 67% | Population Healthy Nuclei (%) [6]: 31% | Population Hoechst High Intensity Objects (%) [6]: 29% | Population Membrane Permeable-Phenotype (%) [6]: 9% | Population Mitochondria Different-Phenotype (%) [6]: 0% | Population Mitotic Cells (%) [6]: 100% | Population Normal (%) [6]: 70% | Population Pyknosed Nuclei (%) [6]: 1% | Population Tubulin-Different-Phenotype (%) [6]: 19% | Total Cell Count [6]: 95 | Population Apoptotic (%) [7]: 61% | Population Fragmented Nuclei (%) [7]: 28% | Population Healthy Nuclei (%) [7]: 55% | Population Hoechst High Intensity Objects (%) [7]: 37% | Population Membrane Permeable-Phenotype (%) [7]: 6% | Population Mitochondria Different-Phenotype (%) [7]: 10% | Population Mitotic Cells (%) [7]: 38% | Population Normal (%) [7]: 62% | Population Pyknosed Nuclei (%) [7]: 15% | Population Tubulin-Different-Phenotype (%) [7]: 38% | Total Cell Count [7]: 492 | Population Apoptotic (%) [8]: 87% | Population Fragmented Nuclei (%) [8]: 42% | Population Healthy Nuclei (%) [8]: 42% | Population Hoechst High Intensity Objects (%) [8]: 43% | Population Membrane Permeable-Phenotype (%) [8]: 9% | Population Mitochondria Different-Phenotype (%) [8]: 14% | Population Mitotic Cells (%) [8]: 12% | Population Normal (%) [8]: 56% | Population Pyknosed Nuclei (%) [8]: 16% | Population Tubulin-Different-Phenotype (%) [8]: 42% | Total Cell Count [8]: 89
